{"data": "Experimental data collected from several papers"}
{"SMILES": "FC(F)(F)c1cc(OCc2cc(-c3ccccn3)no2)c2ccccc2n1", "cell line": "CAPAN-1", "test": "cell growth or viability, MTS", "conditions": "72 h", "IC50": "> 100 µM"}
{"SMILES": "O=[N+]([O-])c1ccc(Sc2cccc[n+]2[O-])c2nonc12", "cell line": "MP46", "test": "cell growth or viability, ATP luminescence", "conditions": "72 h", "IC50": "2.79 µM"}
{"SMILES": "CONC(=O)c1cccc2c1cc(C)n2-c1nc2c(c(NCc3ccccc3)n1)CCCN2", "cell line": "SW-620", "test": "cell growth or viability", "conditions": "72 h", "IC50": "2.3 µM"}
{"SMILES": "O=C(NO)c1ccc(Cn2cnc3c(Nc4ccc(F)c(Cl)c4)ncnc32)cc1", "cell line": "THP-1", "test": "cell growth or viability, MTT", "conditions": "72 h", "IC50": "1.61 µM"}
{"SMILES": "FC(F)(F)c1cc(OCc2cc(-c3ccccc3)no2)c2ccccc2n1", "cell line": "CAPAN-1", "test": "cell growth or viability, MTS", "conditions": "72 h", "IC50": "7.4 µM"}
{"SMILES": "CC(C)(C)c1cc(/C=C2\\SC(N)=NC2=O)cc(C(C)(C)C)c1O", "cell line": "HepaRG", "test": "reactive oxygen species, inhibitor", "conditions": "16 h", "IC50": "0.83 µM"}
{"SMILES": "COc1ccc(Nc2ncnc3c2ncn3Cc2ccc(C(=O)NO)cc2)cc1", "cell line": "THP-1", "test": "cell growth or viability, MTT", "conditions": "72 h", "IC50": "0.42 µM"}
{"SMILES": "Clc1ccc(-c2cc(CNc3cccc4cccnc34)on2)c(Cl)c1", "cell line": "CAPAN-1", "test": "cell growth or viability, MTS", "conditions": "72 h", "IC50": "14.9 µM"}
{"SMILES": "O=C(CSc1nc2ccccc2s1)N/N=C/c1ccc(OCC(=O)Nc2ccc([N+](=O)[O-])cc2)cc1", "cell line": "CAPAN-1", "test": "cell growth or viability, MTS", "conditions": "72 h", "IC50": "29.4 µM"}
{"SMILES": "COc1ccc(Nc2ncnc3c2ncn3Cc2ccc(C(=O)Nc3ccccc3N)cc2)cc1", "cell line": "THP-1", "test": "cell growth or viability, MTT", "conditions": "72 h", "IC50": "0.93 µM"}
{"SMILES": "COc1cc([C@@H]2c3cc4c(cc3[C@@H](O[C@@H]3O[C@@H]5CO[C@@H](C)O[C@H]5[C@H](O)[C@H]3O)[C@H]3COC(=O)[C@H]23)OCO4)cc(OC)c1O", "cell line": "CAPAN-1", "test": "cell growth or viability, MTS", "conditions": "72 h", "IC50": "0.24 µM"}
{"SMILES": "N#Cc1ccc(-c2cc(COc3cc(C(F)(F)F)nc4ccccc34)on2)cc1", "cell line": "CAPAN-1", "test": "cell growth or viability, MTS", "conditions": "72 h", "IC50": "22.5 µM"}
{"SMILES": "CC1(P2(=O)CCCCC2)CCCCC1", "cell line": "SW-620", "test": "cell growth or viability, MTT", "conditions": "72 h", "IC50": "> 100 µM"}
{"SMILES": "O=c1cc(OCc2cc(-c3ccccc3)no2)c2ccccc2o1", "cell line": "CAPAN-1", "test": "cell growth or viability, MTS", "conditions": "72 h", "IC50": "> 100 µM"}
{"SMILES": "Cc1noc(C)c1-c1cc(C(O)(c2ccccn2)c2ccccn2)c2nc(C3CC3)[nH]c2c1", "cell line": "MP46", "test": "cell growth or viability, ATP luminescence", "conditions": "72 h", "IC50": "0.0712 µM"}
{"SMILES": "O=c1cc(OCc2cc(-c3ccc(Cl)cc3Cl)no2)c2ccccc2o1", "cell line": "CAPAN-1", "test": "cell growth or viability, MTS", "conditions": "72 h", "IC50": "80.1 µM"}
{"SMILES": "CC(=O)N1c2ccc(-c3ccc(C(=O)O)cc3)cc2[C@H](Nc2ccc(Cl)cc2)C[C@@H]1C", "cell line": "MP46", "test": "cell growth or viability, ATP luminescence", "conditions": "72 h", "IC50": "0.104 µM"}
{"SMILES": "COc1cccc2c1C(=O)c1c(O)c3c(c(O)c1C2=O)C[C@@](O)(C(=O)CO)C[C@@H]3O[C@H]1C[C@H](N)[C@H](O)[C@H](C)O1", "cell line": "SW-620", "test": "cell growth or viability, MTT", "conditions": "72 h", "IC50": "0.3 µM"}
{"SMILES": "COC(=O)Nc1nc2ccc(C(=O)c3cccs3)cc2[nH]1", "cell line": "HepaRG", "test": "reactive oxygen species, inhibitor", "conditions": "16 h", "IC50": "9.61 µM"}
{"SMILES": "Cc1noc2c1-c1ccc(-c3cnn(C)c3)cc1C(c1ccc(Cl)cc1)=N[C@H]2CC(N)=O", "cell line": "MP46", "test": "cell growth or viability, ATP luminescence", "conditions": "72 h", "IC50": "0.248 µM"}
{"SMILES": "CC(C)(C)c1cnc(CSc2cnc(NC(=O)C3CCN(C(=O)CCCCCCCN4Cc5cc6c(cc5C4)C(=O)N(C4CCC(=O)NC4=O)C6=O)CC3)s2)o1 (stereo not shown)", "cell line": "SJSA-1", "test": "cell growth or viability, MTT", "IC50": "0.174 µM"}
{"SMILES": "O=C(CSc1nc2ccccc2s1)N/N=C/c1ccc(OCC(=O)Nc2cccc([N+](=O)[O-])c2)cc1", "cell line": "CAPAN-1", "test": "cell growth or viability, MTS", "conditions": "72 h", "IC50": "4.25 µM"}
{"SMILES": "COc1ccc(C[C@H](N)C(=O)N[C@H]2[C@@H](O)[C@H](n3cnc4c(N(C)C)ncnc43)O[C@@H]2CO)cc1", "cell line": "THP-1", "test": "cell growth or viability", "conditions": "72 h", "IC50": "2.03 µM"}
{"SMILES": "FC(F)(F)c1ccc(-c2cc(CNc3cccc4cccnc34)on2)cc1", "cell line": "CAPAN-1", "test": "cell growth or viability, MTS", "conditions": "72 h", "IC50": "19.9 µM"}
{"SMILES": "CCNC(=O)c1cc2c(-c3cc(C(C)(C)O)ccc3Oc3c(C)cc(F)cc3C)cn(C)c(=O)c2[nH]1", "cell line": "MP46", "test": "cell growth or viability, ATP luminescence", "conditions": "72 h", "IC50": "56600 µM"}
{"SMILES": "CC1(P2(=O)CCCCC2)C=CCC=C1", "cell line": "SW-620", "test": "cell growth or viability, MTT", "conditions": "72 h", "IC50": "> 100 µM"}
{"SMILES": "C[C@H]1C[C@H]2[C@@H]3CCC4=CC(=O)C=C[C@]4(C)[C@H]3C(=O)C[C@]2(C)[C@@]1(O)C(=O)CO", "cell line": "HepaRG", "test": "reactive oxygen species, inhibitor", "conditions": "16 h", "IC50": "5.27 µM"}
{"SMILES": "C/C=C1\\NC(=O)[C@H]2CSSCC/C=C/[C@H](CC(=O)N[C@H](C(C)C)C(=O)N2)OC(=O)[C@H](C(C)C)NC1=O", "cell line": "MP46", "test": "cell growth or viability, ATP luminescence", "conditions": "72 h", "IC50": "0.00127 µM"}
{"SMILES": "O=C(NO)c1ccc(Cn2cnc3c(Nc4ccc(Cl)cc4)ncnc32)cc1", "cell line": "THP-1", "test": "cell growth or viability, MTT", "conditions": "72 h", "IC50": "0.19 µM"}
{"SMILES": "COc1ccc(-c2nc(N3CCOCC3)c3sc(CN(C)c4ncc(C(=O)NO)cn4)cc3n2)cn1", "cell line": "MP46", "test": "cell growth or viability, ATP luminescence", "conditions": "72 h", "IC50": "0.00928 µM"}
{"SMILES": "O=c1cc(OCc2cc(-c3ccccn3)no2)c2ccccc2o1", "cell line": "CAPAN-1", "test": "cell growth or viability, MTS", "conditions": "72 h", "IC50": "> 100 µM"}
